The record followed here is ChEMBL document CHEMBL2040835, “Disubstituted Bis-THF Moieties as New P2 Ligands in Nonpeptidal HIV-1 Protease Inhibitors” (ACS Med Chem Lett, 2011).

SMILES strings stand for the structures.

Data set [1] relates to Human immunodeficiency virus 1. The experiment in a line: Antiviral activity against Human immunodeficiency virus 1 3B expressing wild-type protease infected in human MT4 cells. Format: functional, organism-based. The method, boiled down: (§1)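 Cell-based antiviral assay in MT4 cells infected with wild-type HIV-1 IIIB, read as EC50. Run in quadruplicate. It was also repeated in the presence of 50% human serum as an indicator of plasma protein binding.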

Data set [2] concerns Human immunodeficiency virus 1. The experiment in a line: Antiviral activity against Human immunodeficiency virus 1 isolate M1 expressing protease L10I, M46I, I64V, I84V, L90M, I93L mutant infected in human MT4 cells. Format: functional, organism-based. Particulars: Human immunodeficiency virus 1, isolate M1, MT4. The method, boiled down:
(§2)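 Cell-based antiviral assay in MT4 cells infected with a multi-PI-resistant HIV-1 mutant carrying clinically observed primary protease mutations. EC50 determined, with all assays run in quadruplicate.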

Data set [3] has as its system Human immunodeficiency virus 1. Put plainly: Antiviral activity against Human immunodeficiency virus 1 isolate M2 expressing protease L10I, I13V, M46I, I50V, L63P, L76V mutant infected in human MT4 cells. In kind it is functional, organism-based. Particulars: Human immunodeficiency virus 1, isolate M2, MT4. The method, boiled down: as §2
Data set [4] relates to Human immunodeficiency virus 1. The experiment in a line: Antiviral activity against Human immunodeficiency virus 1 isolate M3 expressing protease L10I, K20R, M36I, G48V, I62V, A71V, V82A, I93L mutant infected in human MT4 cells. Format: functional, organism-based. Particulars: Human immunodeficiency virus 1, isolate M3, MT4.
For data set [5], the system named is Human immunodeficiency virus 1. The experiment in a line: Selectivity index, ratio of EC50 for Human immunodeficiency virus 1 isolate M1 expressing protease L10I, M46I, I64V, I84V, L90M, I93L mutant to EC50 for Human immunodeficiency virus 1 3B expressing wild-type protease. In kind it is functional. The method, boiled down: (§3)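 Fold change is the EC50 against the multi-PI-resistant mutant divided by the EC50 against wild-type HIV-1 IIIB. Both EC50s come from cell-based assays in MT4 cells run in quadruplicate.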

The subject of data set [6] is Human immunodeficiency virus 1. Put plainly: Selectivity index, ratio of EC50 for Human immunodeficiency virus 1 isolate M2 expressing protease L10I, I13V, M46I, I50V, L63P, L76V mutant to EC50 for Human immunodeficiency virus 1 3B expressing wild-type protease. In kind it is functional. The method, boiled down: as §3
The test system of data set [7] is Human immunodeficiency virus 1. Put plainly: Selectivity index, ratio of EC50 for Human immunodeficiency virus 1 isolate M3 expressing protease L10I, K20R, M36I, G48V, I62V, A71V, V82A, I93L mutant to EC50 for Human immunodeficiency virus 1 3B expressing wild-type protease. Format: functional. The method, boiled down: as §3
Data set [8] has as its system Human immunodeficiency virus 1. Put plainly: Antiviral activity against Human immunodeficiency virus 1 3B expressing wild-type protease infected in human MT4 cells in presence of 50% human serum. Format: functional, organism-based. The method, boiled down: as §1
Data set [9] addresses Protease (Human immunodeficiency virus 1, UniProt Q9YQ12). Put plainly: Inhibition of Human immunodeficiency virus 1 3B protease.
The nature of data set [10]: Ratio of EC50 for Human immunodeficiency virus 1 3B expressing wild-type protease to IC50 for Human immunodeficiency virus 1 3B protease.
The nature of data set [11]: Cytotoxicity against human MT4 cells. Format: cell-based.
A short description of data set [12]: Selectivity index, ratio of CC50 for human MT4 cells to EC50 for Human immunodeficiency virus 1 3B. Format: toxicity, cell-based. The method, boiled down: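 Selectivity index is calculated as CC50 divided by EC50 against HIV-1 IIIB in the cell-based assay.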

Chain of Protease (Q9YQ12 whole entry): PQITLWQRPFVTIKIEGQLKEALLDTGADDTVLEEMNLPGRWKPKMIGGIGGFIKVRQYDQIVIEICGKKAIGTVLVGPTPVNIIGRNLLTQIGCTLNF

For `CC(C)CN(C[C@@H](O)[C@H](Cc1ccccc1)NC(=O)O[C@H]1CO[C@H]2OC[C@H](O)[C@H]21)S(=O)(=O)c1ccc(N)cc1`, the EC50 turned out to be 773 nM in data set [1]; 112 nM in data set [2]; 204 nM in data set [3]; 40.4 nM in data set [4]; 814 nM in data set [8]. In addition, the “Ratio EC50” value in [5] is 0.1; in [6], 0.3; in [7], less than 0.1. Also, the IC50 in [9] was 2.9 nM. Also, the Ratio in data set [10] is 250.

Consider `CC(C)CN(C[C@@H](O)[C@H](Cc1ccccc1)NC(=O)O[C@H]1CO[C@H]2OC[C@H](OCc3ccccc3)[C@H]21)S(=O)(=O)c1ccc(N)cc1`, for which the EC50 in data set [1] was determined as 1.5 nM; in data set [2], 4.7 nM; in [3], 18 nM; in data set [4], 1.7 nM; in [8], 12.1 nM. Further, the “Ratio EC50” value in data set [5] came to 3.1; in [6], 12; in data set [7], 1.1. Also, the CC50 in data set [11] was more than 9800 nM. Further, the selectivity ratio in data set [12] is more than 2000. Further, in data set [9], the IC50 stood at 3.5 nM.

In the case of `COCCO[C@H]1CO[C@@H]2OC[C@H](OC(=O)N[C@@H](Cc3ccccc3)[C@H](O)CN(CC(C)C)S(=O)(=O)c3ccc(N)cc3)[C@@H]21`, the EC50 came out at 15.5 nM in [1]; 11.9 nM in [2]; 71.4 nM in data set [3]; 6.8 nM in data set [4]; 37 nM in data set [8]. Besides, the figures for the “Ratio EC50” value in [5], in data set [6] and in data set [7] were 0.8, 4.6 and 0.4, respectively. Besides, in [11], the half-maximal cytotoxic concentration (CC50) is more than 9800 nM. The selectivity ratio in [12] was more than 2000. For the same compound, in data set [9], it took 2.5 nM to reach half-maximal inhibition (IC50).

Regarding `CNc1nc2ccc(S(=O)(=O)N(CC(C)C)C[C@@H](O)[C@H](Cc3ccccc3)NC(=O)O[C@H]3CO[C@H]4OC[C@H](OCc5ccc(F)cc5)[C@H]43)cc2o1`, the EC50 in data set [1] came out at 0.6 nM; in data set [2], 1.1 nM; in data set [3] it was 2.3 nM; in data set [4], 1 nM; in data set [8] it was 4 nM. Moreover, the “Ratio EC50” value in data set [5] is 1.8; in [6], 3.8; in data set [7] it was 1.6. The same compound yielded a 50% cytotoxic concentration (CC50) in data set [11] of more than 9800 nM. Besides, the selectivity ratio in [12] is more than 2000.

Turning to `CNc1nc2ccc(S(=O)(=O)N(CC(C)C)C[C@@H](O)[C@H](Cc3ccccc3)NC(=O)O[C@H]3CO[C@H]4OC[C@H](OCc5ccc(F)cc5F)[C@H]43)cc2o1`, the EC50 is 0.6 nM in data set [1]; 1.1 nM in data set [2]; 2.3 nM in [3]; 0.7 nM in [4]; 5.4 nM in [8]. For the same compound, the entries for the “Ratio EC50” value in data set [5], in data set [6] and in data set [7] were 2, 4.1 and 1.3, respectively. This compound also displayed a CC50 in data set [11] of more than 9800 nM. Further, in data set [12], the selectivity ratio is more than 2000.

In the case of `CNc1nc2ccc(S(=O)(=O)N(CC(C)C)C[C@@H](O)[C@H](Cc3ccccc3)NC(=O)O[C@H]3CO[C@H]4OC[C@H](OCCOC)[C@H]43)cc2o1`, the EC50 in data set [1] stood at 8.6 nM; in data set [2] it was 6.9 nM; in data set [3] it was 10.8 nM; in [4] it was 4.3 nM; in data set [8] it was 24 nM. In addition, the “Ratio EC50” value in [5] is reported as 0.8; in [6] it was 1.3; in data set [7], 0.5. In addition, the half-maximal cytotoxic concentration (CC50) in [11] is more than 9800 nM. Also, the selectivity ratio in [12] is more than 2000. This compound also had an IC50 in [9] of 1.5 nM.

Consider `CNc1nc2ccc(S(=O)(=O)N(CC(C)C)C[C@@H](O)[C@H](Cc3ccccc3)NC(=O)O[C@H]3CO[C@H]4OC[C@H](OCOC)[C@H]43)cc2o1`, for which the EC50 in [1] was 3.4 nM; in data set [2], 5 nM; in data set [3], 11.2 nM; in data set [4], 1.9 nM; in [8] it was 7 nM. The “Ratio EC50” value is recorded as 1.2 in data set [5], 2.4 in data set [6] and 0.7 in [7]. This compound also returned a CC50 in data set [11] of more than 9800 nM. Further, the selectivity ratio in data set [12] was more than 2000.

As to `CNc1nc2ccc(S(=O)(=O)N(CC(C)C)C[C@@H](O)[C@H](Cc3ccccc3)NC(=O)O[C@H]3CO[C@H]4OC[C@H](OCSC)[C@H]43)cc2o1`, the EC50 in data set [1] is 1.3 nM; in data set [2], 3.9 nM; in [3], 9.3 nM; in [4] it was 2.2 nM; in data set [8] it was 6.7 nM. The results for the “Ratio EC50” value in data set [5], in data set [6] and in [7] were 3, 7.1 and 1.7, respectively. The compound further displayed a CC50 in [11] of more than 9800 nM. Also, the selectivity ratio in data set [12] is more than 2000.

Turning to `COC(=O)N[C@H](C(=O)N[C@@H](Cc1ccccc1)[C@@H](O)CN(Cc1ccc(-c2ccccn2)cc1)NC(=O)[C@@H](NC(=O)OC)C(C)(C)C)C(C)(C)C` [ATAZANAVIR], the EC50 in data set [1] came to 6.9 nM; in data set [2] it was 58 nM; in [3], 3.2 nM; in [4], 60.5 nM; in data set [8] it was 13.3 nM. For the same compound, the results for the “Ratio EC50” value in data set [5], in data set [6] and in [7] were 8.4, 0.5 and 8.8, respectively. Moreover, the 50% cytotoxic concentration (CC50) in [11] was more than 9800 nM. Also, the selectivity ratio in data set [12] is more than 2000.
